Source: PubChem BioAssay AID1381 (University of Pittsburgh Molecular Library Screening Center, 2008)
In all, about 220,000 compounds went through this assay and about 1,000 (0.45%) were called active.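 Rule for the calls: active = plate z-score of nuclear minus cytoplasmic receptor signal below a set negative limit, without overly bright fluorescence or cell loss (cut at about -3.5 in these data, passing the limit was not always enough); inactive = the rest, inconclusive results apart.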 Shown is part of a subset that was picked to be rich in actives.

Assay: inhibitors of GR-EGFP nuclear translocation, primary screen, dynein cargo transport inhibitor project, imaging, high-content, 3617.4 mouse cells (AID 1381)
Settings: stimulated with dexamethasone, 1 µM
Summary of the method: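 Medium: Induction medium lacking tetracycline, stripped serum | Probe or stimulus: 1.0 µM final dexamethasone stimulus | Schedule: 48 h induction, then 1 h compound, then 30 min agonist, 37 °C | Signal: Automated 10x imaging of fixed Hoechst-stained cells | Evaluation: Per-cell GR-EGFP intensity, nucleus versus surrounding cytoplasmic ring, well-averaged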

[1] = measured here: cell count per field, at 20 µM
[2] = measured here: cytoplasmic GR-EGFP intensity, at 20 µM, stronger effect = higher value
[3] = measured here: nuclear GR-EGFP intensity, at 20 µM, stronger effect = lower value
[4] = measured here: cell count per field, at 50 µM
[5] = measured here: cytoplasmic GR-EGFP intensity, at 50 µM, stronger effect = higher value
[6] = measured here: nuclear GR-EGFP intensity, at 50 µM, stronger effect = lower value

Structure (SMILES) | z-score (at 20 µM, stronger effect = lower value) | z-score [1] | z-score [2] | z-score [3] | z-score (at 50 µM, stronger effect = lower value) | z-score [4] | z-score [5] | z-score [6]
Cc1ccc(-c2cc(C(=O)NCC3CCCO3)c3ccccc3n2)o1 (configuration not stated) |  |  |  |  | -4.29 (active) | 0.456 | 0.668 | -1.96
CC(Nc1ccccc1)c1cccnc1 (configuration not stated) | -0.716 (inactive) | 0.0401 | -0.305 | -0.598 |  |  |  | 
O=Cc1cn(Cc2ccccc2)nc1-c1cccnc1 | -0.988 (inactive) | 0.721 | -0.215 | -0.566 |  |  |  | 
COc1ccc(C(C#N)N2N=C(C)CC2(C)C)cc1 (configuration not stated) | -0.0116 (inactive) | -0.511 | -0.208 | -0.808 |  |  |  | 
O=[N+]([O-])c1cc(S(=O)(=O)CCCN2CCOCC2)ccc1F | -4.25 (active) | 0.317 | 1.15 | -2.3 |  |  |  | 
O=c1[nH]c(N2CCN(Cc3ccc4c(c3)OCO4)CC2)nc2c1CCCC2 | -1.03 (inactive) | 2.27 | -0.309 | -0.0483 |  |  |  | 
Cc1c(C#N)c(NC(=O)c2ccccc2)n(Cc2ccccc2)c1C | -0.291 (inactive) | 0.341 | -0.155 | -0.456 |  |  |  | 
CSC1=N/C(=C\c2ccc3c(c2)OCO3)C(=O)S1 |  |  |  |  | -0.0628 (inactive) | -0.123 | -0.227 | -0.89
COc1ccc(/C=N/N=C2/C(=O)Nc3ccccc32)cc1O | 0.0879 (inactive) | -1.02 | 0.671 | 0.854 |  |  |  | 
Cc1nnc(SCCCCSc2nnc(C)c(=O)[nH]2)[nH]c1=O | -0.311 (inactive) | -0.339 | -0.259 | -0.0707 |  |  |  | 
COc1ccc(-c2csc3nc(-c4ccccc4F)oc(=O)c23)cc1OC | -3.75 (active) | -0.574 | 0.603 | -1.45 |  |  |  | 
CCN(CC)c1ccc2c(Nc3ccccc3)c(C=O)c(=O)oc2c1 | 1.78 (inactive) | -1.59 | 1.04 | 1.54 |  |  |  | 
C/C(N)=C(/C#N)C(=O)COC(=O)c1cc(-c2cccc(Br)c2)nc2ccccc12 | 0.554 (inactive) | -0.985 | -0.242 | 0.468 |  |  |  | 
C[C@@H]1C[C@@H]2O[C@H]2/C=C\C=C\C(=O)Cc2c(Cl)c(O)cc(O)c2C(=O)O1 | -3.8 (active) | 0.512 | 1.82 | -1.89 |  |  |  | 
Cc1ccc(CN2CCN(Cc3ccc(OCCO)cc3)CC2CCO)o1 (configuration not stated) | 0.361 (inactive) | 0.953 | -0.289 | -0.03 |  |  |  | 
Cc1cccc(NC(=S)N2CCC(c3nc4ccccc4s3)CC2)c1 | -0.203 (inactive) | 0.43 | -0.197 | -0.339 |  |  |  | 
COCCN(CCOC)C(=S)Nc1ccccc1Cl | -0.23 (inactive) | 0.546 | 0.025 | -0.44 |  |  |  | 
Cc1nn(C)c(Oc2ccccc2)c1[N+](=O)[O-] | -0.413 (inactive) | 0.292 | -0.104 | 0.119 |  |  |  | 
Cc1ccc(CNC(=O)Cn2c(=O)c3sccc3n(Cc3cccc([N+](=O)[O-])c3)c2=O)cc1 | -0.763 (inactive) | 0.845 | -0.184 | -0.435 |  |  |  | 
Clc1ccc(CN2CCN(/N=C/c3cccnc3)CC2)cc1 | -0.266 (inactive) | 0.201 | -0.295 | -0.167 |  |  |  | 
CS(=O)(=O)c1ccc(Cl)c(NC(=O)Nc2ccccc2)c1 | 1.27 (inactive) | -0.472 | -0.245 | 0.728 |  |  |  | 
COc1ccc(C(=O)NCC(=O)N/N=C/c2ccc([N+](=O)[O-])o2)cc1OC | -4.33 (active) | 0.928 | 0.52 | -1.68 |  |  |  | 
COCC1CCCN(Cc2nc(-c3ccc4c(c3)OCO4)no2)C1 (configuration not stated) | 0.118 (inactive) | 0.19 | -0.27 | 0.224 |  |  |  | 

Structure (SMILES) | z-score (at 20 µM, stronger effect = lower value) | z-score [1] | z-score [2] | z-score [3] | z-score (at 50 µM, stronger effect = lower value) | z-score [4] | z-score [5] | z-score [6]
COc1ccc(-c2noc(-c3cccc(OC)c3OC)n2)cc1OC | 1.03 (inactive) | -0.605 | -0.0658 | 0.927 |  |  |  | 
Cc1cccc(Oc2c([N+](=O)[O-])c(=O)n(C)c3ccccc23)c1 | -4.31 (active) | 0.72 | 0.943 | -2.29 |  |  |  | 
Cc1c(C(=O)Nc2ccccc2)sc2nc3n(c(=O)c12)CCCCC3 | 0.507 (inactive) | 0.149 | -0.32 | 0.154 |  |  |  | 
CC(C)(C)OC(=O)NCCCCCC(=O)N/N=C/c1coc2ccccc2c1=O | -0.131 (inactive) | -0.0505 | -0.202 | -0.314 |  |  |  | 
O=C(NNC(=O)c1ccccc1[N+](=O)[O-])Nc1ccccc1C(F)(F)F | -1.96 (inactive) | 0.934 | -0.0968 | -0.966 |  |  |  | 
Cc1[nH]c(=O)c(C(=O)/C=C/c2ccccc2)c2c1CCCC2 | -3.92 (active) | 0.356 | 0.353 | -1.71 |  |  |  | 
NS(=O)(=O)c1ccc(CCNC(=O)NC2CCCCC2)cc1 | 0.431 (inactive) | 0.299 | -0.269 | 0.126 |  |  |  | 
CCOc1ccc(C(C)=O)cc1CSc1nnc(-c2ccncc2)n1CCOC | 0.185 (inactive) | 0.406 | -0.242 | 0.523 |  |  |  | 
CCn1c(SCC(=O)Nc2nc(C)cs2)nnc1C(C)NC(=O)c1ccccc1 (configuration not stated) | 0.931 (inactive) | -0.274 | -0.247 | -0.608 |  |  |  | 
CC(NC(=S)Nc1ccccc1)C1COc2ccccc2O1 (configuration not stated) | 0.289 (inactive) | 0.134 | -0.0607 | 0.355 |  |  |  | 
COC(=O)/C=C\C(=O)Nc1cccc([N+](=O)[O-])c1 | -4.05 (active) | -0.741 | 1.08 | -2.26 |  |  |  | 
S=c1[nH]nc(-c2cccnc2)n1/N=C/C(Cl)=C\c1ccccc1 | -0.315 (inactive) | -1.55 | 0.22 | 0.116 |  |  |  | 
O=C(Nc1ccc(Cl)cc1)c1ccsn1 | 1.02 (inactive) | -1.19 | -0.158 | 1.14 |  |  |  | 
COc1ccc(NC(=O)CN(Cc2ccccc2)S(C)(=O)=O)cc1OC | 0.347 (inactive) | -0.496 | 0.00823 | 0.254 |  |  |  | 
Cn1c2ccccc2c(=O)c2c(O)cccc21 | -0.39 (inactive) | 0.337 | -0.342 | -0.208 |  |  |  | 
O=C1c2ccccc2C(=O)N1Cc1cc(-c2ccccc2Cl)no1 | -0.0385 (inactive) | -0.0908 | -0.215 | 0.196 |  |  |  | 
CCOC(=O)C1=C(CC)OC(N)=C(C#N)C1c1ccc(F)cc1F (configuration not stated) | -3.05 (inactive) | -0.462 | 0.472 | -1.28 |  |  |  | 
CC1CCN(C(=O)c2ccc(CSc3ccc(Cl)cc3)cc2)CC1 | -0.555 (inactive) | 0.71 | -0.258 | -0.29 |  |  |  | 
CCC(=O)Nc1cccc(C2=NOC3(C2)C[C@@H](C(N)=O)N(C(=O)c2cc([N+](=O)[O-])cc([N+](=O)[O-])c2C)C3)c1 (some centres not stated) | -0.341 (inactive) | -0.348 | -0.641 | 0.119 |  |  |  | 
O=C(Nc1ccccc1Cl)c1ccc2nsnc2c1 | -0.891 (inactive) | 0.488 | -0.235 | -0.5 |  |  |  | 
O=C(CCCOc1ccccc1)NCc1ccco1 | 0.563 (inactive) | -0.922 | -0.00359 | 0.541 |  |  |  | 
CCOc1ccc(C(=O)NC2CCN(CC(=O)NCc3cccs3)CC2)cc1 | -1.07 (inactive) | -0.199 | -0.19 | -0.737 |  |  |  | 
CC(C)(C)c1cc(NC(=O)NN2CCOCC2)nn1-c1c(Cl)cc(Cl)cc1Cl | 0.305 (inactive) | 0.973 | -0.287 | -0.0782 |  |  |  | 

Structure (SMILES) | z-score (at 20 µM, stronger effect = lower value) | z-score [1] | z-score [2] | z-score [3] | z-score (at 50 µM, stronger effect = lower value) | z-score [4] | z-score [5] | z-score [6]
COC(=O)c1ccc(CSc2nnc(N)s2)o1 | -0.747 (inactive) | 0.802 | -0.292 | -0.243 |  |  |  | 
O=[N+]([O-])c1ccc(NCCCN2CCOCC2)c(Cl)c1 | 0.346 (inactive) | -0.149 | 0.0336 | 0.676 |  |  |  | 
CCC1=C/C(=C\c2ccc3c(c2)OCO3)C(=O)S1 | -3.72 (active) | 0.295 | 0.919 | -1.39 |  |  |  | 
Cn1cnnc1SCC(=O)NNC(=O)COc1ccc(Br)cc1 | 0.431 (inactive) | 0.453 | -0.218 | -0.126 |  |  |  | 
Cc1cc(SCC(=O)c2ccccc2)nc(SCC(=O)c2ccccc2)n1 | 3.42 (inactive) | -0.936 | -0.199 | -0.0972 |  |  |  | 
Cc1cc(NC(=O)CSc2nc3cc(Cl)ccc3c(=O)n2Cc2ccco2)no1 | 2.31 (inactive) | -1.55 | -0.306 | 1.39 |  |  |  | 
CC(OC(=O)c1ccccc1N1C(=O)C2C3CCC(C3)C2C1=O)C(=O)c1ccccc1 (configuration not stated) | 0.064 (inactive) | -1.14 | -0.233 | -0.118 |  |  |  | 
O=c1[nH][nH]c(=O)c2cc(N3CCCC3)ccc12 | -0.37 (inactive) | 0.302 | -0.256 | 0.0156 |  |  |  | 
Cc1cccc(C)c1NC1=NC(=S)N(c2ccc(N(C)C)cc2)C1(C)C | 1.25 (inactive) | 0.0641 | -0.0144 | 0.985 |  |  |  | 
O=C(CCl)Nc1ccc(Sc2ccc(NC(=O)CCl)cc2)cc1 | -2.59 (inactive) | 0.102 | 0.25 | -1.01 |  |  |  | 
CCN(Cc1nc2ccccc2c(=O)[nH]1)Cc1cc(=O)oc2cc(C)c(C)cc12 |  |  |  |  | 0.712 (inactive) | 0.798 | -0.276 | -0.426
CC1C/C(=N/NC(=O)c2cccs2)CC(C)(C)C1 (configuration not stated) | -1.02 (inactive) | 0.142 | -0.107 | -0.387 |  |  |  | 
CCCSC(=S)NC1CCS(=O)(=O)C1 (configuration not stated) | -1.85 (inactive) | 0.977 | -0.0684 | -0.34 |  |  |  | 
CC(=O)Nc1ccccc1OC(=O)N1CCOCC1 |  |  |  |  | -0.424 (inactive) | 0.445 | -0.192 | -0.0276
OCC(CO)(CO)NCc1ccc(-c2ccccc2)cc1 | -0.998 (inactive) | 0.791 | -0.231 | -0.299 |  |  |  | 
Cc1ccc2nc(C)c3c(c2c1)N(c1ccccc1)CC3 | -0.838 (inactive) | 0.0751 | -0.205 | -0.482 |  |  |  | 
C=CCOC(=O)C1=C(C)OC(N)=C(C#N)C1c1ccc(F)cc1 (configuration not stated) | -1.1 (inactive) | 0.643 | -0.165 | -0.354 |  |  |  | 
C=CS(=O)c1sc(Cl)c(N2CCOCC2)c1[N+](=O)[O-] (configuration not stated) | -5.81 (active) | -1.51 | 2.63 | -2.55 |  |  |  | 
Cc1ccc(NC(=O)c2cc(-c3ccc(C)o3)nc3ccccc23)nc1 |  |  |  |  | -3.31 (inactive) | -0.441 | 0.617 | -1.89
Cc1cc(C(=O)NCCc2ccc(Cl)cc2)n(-c2ccccc2)n1 | -5.24 (active) | -1.31 | 0.343 | -3.12 |  |  |  | 
O=S1(=O)CC/C(=N\Nc2ccc(F)cc2)c2ccsc21 | -0.204 (inactive) | -0.257 | -0.126 | -0.15 |  |  |  | 
COc1ccc(C)cc1NC(=S)Nc1ccccc1SC | -0.497 (inactive) | 0.252 | -0.293 | -0.178 |  |  |  | 
